Assay results as given in ChEMBL document CHEMBL1150353, “Development of novel antiatherogenic biaryls: design, synthesis, and reactivity” (2008).
Active and inactive are the calls of the source. The calls are words filed in the database; no cut-off is given here.

Assays:
[1] = Antioxidant activity in HMEC1 cells assessed as inhibition of LDL oxidation at 10 uM after 6 hrs by TBARS assay relative to control; format: functional, Homo sapiens, HMEC-1; design: scale not given: the % may be the effect or the level left
Procedure, shortened: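 HMEC-1 (sparse proliferative) in serum-free RPMI-1640 with native LDL 100 µg apoB/mL and CuSO4 1 µM, 37 °C, 6 h; compounds added from DMSO (<0.1% final) at 10 µM just before oxidation, in duplicate. TBARS in medium measured fluorimetrically; expressed as % of TBARS with cells and no agent.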

HMEC-1 [2] = assay: Protection against oxidized LDL-induced cytotoxicity in HMEC1 cells assessed as residual cell viability after 24 hrs by MTT assay relative to control; format: functional, Homo sapiens
Procedure, shortened: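 HMEC-1 exposed 6 h at 37 °C to native LDL (100 µg apoB/mL) with 1 µM CuSO4 in serum-free RPMI, with or without agent (10 µM, DMSO <0.1%); toxicity of the cell-oxidized LDL read by MTT after 24 h, as % of unstimulated cells kept in fresh RPMI without LDL or antioxidant.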

HMEC-1 [3] = assay: Inhibition of 4-hydroxynonenal-induced carbonyl stress in HMEC1 cells assessed as prevention of increase in carbonylated protein level at 10 uM relative to control; format: functional, cell-based; settings: Homo sapiens
Procedure, shortened: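 HMEC-1 were incubated overnight with 50 µM 4-HNE in FCS-free RPMI-1640 with the compound, then washed, scraped and pelleted. Protein was derivatized for 1 h at room temperature with 0.1% DNPH in 2 M HCl, precipitated with TCA, and washed with ethanol/ethyl acetate. It was dissolved in 8 M guanidine buffer (pH 7.4) and read at 365 nm. Results are % of unstimulated control, mean of four experiments.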

HMEC-1 [4] = assay: Cytoprotective activity against ultraviolet irradiation oxidized LDL and 4-hydroxynonenal-induced cytotoxicity in HMEC1 cells assessed as cell survival at 10 uM after 24 hrs relative to control; format: functional, cell-based; settings: Homo sapiens
Procedure, shortened: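 HMEC-1 were exposed to 4-HNE added directly to the medium, or to UV-oxidized LDL. For the oxidized LDL, LDL at 2 mg apoB/mL with 2 µmol/L CuSO₄ was irradiated with UV-C (254 nm) for 2 h and then added at 200 µg apoB/mL. Compounds were present during exposure. Viability was read by MTT after 24 h, as % of cells in LDL-free medium. Each value is the mean of four determinations.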

U-937 = assay: Inhibition of foam cell formation in LDL exposed human U937 cells assessed as accumulation of red O-stained lipid droplets at 10 uM for 14 hrs by nile red fluorescence assay; format: functional, cell-based
Procedure, shortened: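 U937 grown in RPMI with 10% FCS were used at subconfluence. They were incubated for 14 h in fresh RPMI containing native LDL (100 µg/mL), 1 µM CuSO₄ and agent (10 µM). Cells were fixed in 10% paraformaldehyde, stained with 0.5 µg/mL Nile Red, scraped and read fluorometrically (ex 460/em 550 nm). Parallel slides were stained with oil red O and hematoxylin and examined microscopically. Data are the mean of three experiments.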

[5] = (§1) Cytoprotective activity against ultraviolet irradiation oxidized LDL-induced cytotoxicity in HMEC1 cells assessed as residual cell survival at 10 uM for 24 hrs by MTT assay relative to control; format: functional, Homo sapiens, HMEC-1
Procedure, shortened: (§2)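 HMEC-1 were exposed to UV-C-oxidized LDL. LDL at 2 mg apoB/mL with 2 µmol/L CuSO₄ was irradiated for 2 h at 254 nm, then added to the medium at 200 µg apoB/mL together with the compound. MTT viability was read after 24 h, as % of unstimulated cells in LDL-free medium. Each value is the mean of four determinations.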

HMEC-1 [6] = assay: as §1; format: functional; settings: Homo sapiens; procedure, shortened: as §2

Structure (SMILES) | Activity [1] [%] | Activity (HMEC-1 [2]) [%] | Activity (HMEC-1 [3]) | Activity (HMEC-1 [4]) | Activity (U-937) | Activity [5] [%] | Activity (HMEC-1 [6])
Cc1c(C)c2c(c(C)c1O)CC[C@@](C)(CCC[C@H](C)CCC[C@H](C)CCCC(C)C)O2 [ALPHA-TOCOPHEROL] | 55 | 29 |  |  |  |  | 
CCOP(=O)(/C=C/c1cc(OC)c(O)c(-c2cc(C=O)cc(OC)c2O)c1)OCC | 67.5 | 63.5 |  |  |  |  | 
CC(C)(Sc1cc(C(C)(C)C)c(O)c(C(C)(C)C)c1)Sc1cc(C(C)(C)C)c(O)c(C(C)(C)C)c1 [PROBUCOL] | 10 | 92 |  |  |  |  | 
COc1cc(/C=N/Nc2nncc3ccccc23)cc(-c2cc(/C=N/Nc3nncc4ccccc34)cc(OC)c2O)c1O.Cl | 2.8 | 82 | Active | Active | Active | 80 | 
COc1cc(C=O)cc(-c2cc(C=O)cc(OC)c2O)c1O | 86.2 | 40.5 |  |  |  |  | 
CCOP(=O)(/C=C/c1cc(OC)c(O)c(-c2cc(/C=N/NC(=O)c3ccncc3)cc(OC)c2O)c1)OCC | 67.5 | 31.2 |  |  |  |  | 
CCOP(=O)(/C=C/c1cc(OC)c(O)c(-c2cc(/C=C/P(=O)(OCC)OCC)cc(OC)c2O)c1)OCC | 67.4 | 66 |  |  | Active |  | 
COc1cc(/C=N/NC(=O)c2ccncc2)cc(-c2cc(/C=N/NC(=O)c3ccncc3)cc(OC)c2O)c1O | 83 | 13.5 | inactive |  |  |  | 
CCOP(=O)(/C=C/c1cc(OC)c(O)c(-c2cc(/C=N/Nc3nncc4ccccc34)cc(OC)c2O)c1)OCC.Cl | 4.1 | 61.2 |  |  |  |  | Active
